Rce1 inhib = blocks yeast Ras-converting enzyme; yeast membranes, quenched prenylated peptide cleavage fluorescence; calls only; 0.27% of 290,000 active; AID 2563;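 active means fall in fluorescence gain of 50% or more versus controls, with final raw signal at or below 3038400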;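 further: plate controls were neutral control wells for no effect and wells lacking membranes for full effect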
Target sequence (Q03530 whole entry, looked up): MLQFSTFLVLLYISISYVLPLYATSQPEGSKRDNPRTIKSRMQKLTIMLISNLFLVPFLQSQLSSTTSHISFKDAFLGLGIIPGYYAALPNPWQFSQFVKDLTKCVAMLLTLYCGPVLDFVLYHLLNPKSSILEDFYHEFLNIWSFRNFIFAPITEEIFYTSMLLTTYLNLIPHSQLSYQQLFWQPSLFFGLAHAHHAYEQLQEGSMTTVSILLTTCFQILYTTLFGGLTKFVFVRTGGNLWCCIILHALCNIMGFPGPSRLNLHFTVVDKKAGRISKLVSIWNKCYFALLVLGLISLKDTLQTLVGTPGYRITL
Rin1 Abl inh = inhibitors of human Rin1-Abl protein interaction; inhibition, % at 7.35 µM; TR-FRET Rin1/Abl binding, biochemical; 0.4% of 360,000 active; in the data active means inhibition above about 5%, passing the limit was not always enough
Myeloid diff 2 = promotes myeloid progenitor differentiation. calls only at 10 µM. 1% of 360,000 active. ER-HoxA9 myeloid progenitors, lysozyme-GFP differentiation, flow cytometry. AID 624256;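 active means normalized GFP-positive differentiation at or above the plate's own cutoff, the solvent-only control mean plus 3 SD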;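 further: cells exposed to compound for four days before flow analysis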
SKN-1 block = inhibitors of C. elegans SKN-1 | inhibition, % at 21.8 µM | C. elegans VP596 Pgst-4::GFP/RFP ratio, acrylamide-induced, 24 h | AID 624304 | 0.49% of 360,000 active;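 active means interference check ratio from 0.5 to 1.5 plus GFP to RFP signal ratio inhibition reaching or exceeding a fixed threshold, cut at about 30% in these data, passing the limit was not always enough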
GRK2 inh = inhibitors of human GRK2 displacing RNA aptamer | bead flow cytometry, FAM-aptamer displacement from GRK2 | 0.59% of 330,000 active | inhibition of aptamer binding, % at 10 µM;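 active means inhibition of aptamer binding above 40%, roughly 3 SD of noise, on plates passing a quality check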;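 further: median bead fluorescence of bound FAM aptamer so fluorescent compounds give negative values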
T cell HTS = T cell immune modulators affecting CD8 T cell-vesicle binding; 2C CD8+ T cell-vesicle binding, flow cytometry; active compounds read low; response (vesicle binding), % at 7 µM; 0.068% of 330,000 active; AID 2052;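 active means response, share of CD8 T cells binding vesicles, and their 90th percentile fluorescence all below set limits, cut at about 80% in these data, passing the limit was not always enough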;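 further: values below 100% mean blocked vesicle binding to the CD8+ T cells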
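material = purified 2C TCR transgenic mouse naive CD8+ T cells | controls = Unloaded micro-vesicles (low), QL9 vesicles with 0.7% DMSO (high) | detection = cytometric PE anti-B7-1 and Alexa647 anti-CD8 signals after 1% paraformaldehyde fixation | incubation = binding step 1.5 h, 37 °C, antibody labelling 20 min, ice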
Myeloid diff CP1 = promotes myeloid progenitor differentiation; calls only; 2% of 2,300 active; ER-HoxA9 myeloid progenitors, GFP/Mac1 double-positive flow; shares compounds with Myeloid diff 2;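 active means share of green or green-and-red cells above 9 and 9% in run 1 or 4 and 3% in run 2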
GFP autofluor = flagged as fluorescent in myeloid differentiation counter-screen. AID 651707. ER-HoxA9 myeloid progenitors, no estrogen, GFP autofluorescence flow cytometry; vehicle wells 0%, positive control 100%. shares compounds with Myeloid diff 2. 7.4% of 2,300 active. fluorescence response, % (test concentration not listed);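 active means over 5% cells positive for green fluorescent reporter, or over 2% positive for both it and APC stain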;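 further: range taken on the double positive population between DMSO and positive control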
Starred values were filed as active, the others as inactive; i = inactive; . = no result given; + = active, no number. In the library only some 2.6% were active in any assay of this set; here they are far more common.

SMILES	Rce1 inhib	Rin1 Abl inh	Myeloid diff 2	SKN-1 block	GRK2 inh	T cell HTS	Myeloid diff CP1	GFP autofluor
O=C(CSc1nnc(CNC(=O)c2ccco2)o1)Nc1cccc(Cl)c1	i	-0.9	+	2.1	3.0	424.0	i	0.0
CN1CCCN(C(=O)c2ccc(Br)s2)CC1	i	-1.4	i	22.9	0.0	254.5	.	.
NC(=O)CSc1nnc(COc2cccc3ccccc23)o1	i	-3.3	i	4.0	6.0	178.5	.	.
O=S(=O)(N/N=C\C=C\c1ccccc1)c1ccc(Cl)cc1	i	-4.4	i	19.3	1.0	324.1	i	0.3
Cn1c(N=Nc2ccccc2)nc2ccccc21	i	-10.3	i	39.6*	1.0	344.5	i	0.3
CCC(C)Sc1ccc(-c2nc3cc(C)ccn3c2NC2CCCCC2)cc1 (centres undefined)	.	1.9	+	14.7	0.0	183.7	+	3.8
N#CCCN(C(=O)COc1ccc(C#N)cc1)c1ccc(F)cc1	i	4.8	i	12.1	3.0	186.7	i	0.4
O=c1n(Cc2ccccc2)c(O)c2n1Cc1ccccc1N=C2c1ccc(C(F)(F)F)cc1	.	3.1	i	0.8	.	.	.	.
Cc1ccc(CSc2nnc(-c3cccnc3)n2N)cc1	i	-5.3	i	9.6	0.0	975.5	.	.
O=C1/C(=C\c2ccco2)CCC/C1=C\c1ccco1	i	3.1	+	28.0	5.0	796.7	i	37.4*
CCn1c2ccccc2c2cc(NC(=O)c3coc(=O)c(Br)c3)ccc21	i	-1.4	i	17.0	0.0	475.4	.	.
CCOC(=O)C1=C(CN2c3ccccc3CC2C)NC(=O)NC1c1ccccc1 (centres undefined)	i	1.1	+	24.4	0.0	194.0	i	0.6
CCC(=O)N1CCc2cc(Br)cc(S(=O)(=O)CCC(=O)NCC3CCCO3)c21 (centres undefined)	.	0.3	+	13.2	1.0	253.3	i	0.2
Cc1ccc(NC2CNC(=O)NC2=O)cc1C (centres undefined)	.	1.4	i	4.9	.	.	.	.
COCCCNC(=O)CCC(=O)Nc1ccc2nc(N3CCOCC3)cc(C)c2c1	i	0.9	i	-2.3	0.0	319.8	.	.
Cc1ccccc1N(C(=O)c1snc(C(N)=O)c1N)C(C(=O)NCc1ccccc1)c1ccc(O)cc1 (centres undefined)	i	-0.3	i	9.5	0.0	i	.	.
CCOC(=O)c1c(NC(=O)COC(=O)c2nc(Cl)ccc2Cl)sc2c1CCC2	i	-0.5	i	0.2	0.0	278.0	.	.
O=C(COC(=O)c1ccc(NS(=O)(=O)c2cccs2)cc1O)NCc1ccccc1	i	1.0	i	7.4	4.0	105.3	i	0.0
OCCCNc1cc(-c2ccnc(Nc3cccc(Cl)c3)n2)ccn1	i	1.6	i	-37.8	1.0	379.4	i	0.3
CCSc1nc(C2CC2)cc(-c2cccs2)c1C#N	i	-7.4	i	45.0	6.0	255.7	.	.
CCOC(=O)c1sc(-c2ccc(F)cc2)cc1N	i	0.5	i	-17.8	0.0	131.5	.	.
O=S(=O)(c1ccc2c(c1)OCCO2)N1CCN(c2nc3ccccc3s2)CC1	i	3.3	i	-2.8	1.0	653.8	i	0.0
Cc1cc(C)nc(NS(=O)(=O)c2ccc(NC(=O)c3ccccc3Br)cc2)n1	.	0.8	i	25.1	.	.	.	.
Nc1ccc(C#Cc2ccccc2)cc1	i	-3.5	i	2.5	1.0	813.6	.	.
CSc1ccc(/C=C/C(=O)OCC(=O)N2CCN(c3ccccc3)CC2)cc1	.	-0.8	i	-17.4	.	.	.	.
SMILES	Rce1 inhib	Rin1 Abl inh	Myeloid diff 2	SKN-1 block	GRK2 inh	T cell HTS	Myeloid diff CP1	GFP autofluor
c1cnc(N2CCN(c3nc4ccccc4n4cnnc34)CC2)nc1	i	-1.3	i	-5.1	4.0	105.1	i	0.0
O=C(NCCCn1ccnc1)C(=O)NC1CCCCC1	i	-6.3	+	0.3	1.0	193.8	i	1.1
OCCC1CN(Cc2cccc3c2OCO3)CCN1Cc1ccccc1 (centres undefined)	i	1.7	i	1.2	2.0	81.5	.	.
CC1=NN(c2ccccc2)C(=O)C1C=Nc1ccccc1O (centres undefined)	i	-0.1	+	9.7	4.0	244.5	i	0.7
Cc1ccc(/C=N/c2sc(Cc3ccccc3)c(C)c2C(N)=O)o1	i	0.7	i	16.2	7.0	0.0	i	0.0
CC(CNC(=O)CN1C(=O)CCSc2ccccc21)c1ccccc1 (centres undefined)	i	-2.6	i	2.8	0.0	591.8	.	.
CCn1c(-c2ccccc2Cl)nn(CC(=O)Nc2cc(Cl)ccc2Cl)c1=S	i	2.5	i	-3.6	0.0	299.7	i	0.0
CC(=O)Nc1ccc(OCC(O)Cn2c3ccccc3c3ccccc32)cc1 (centres undefined)	i	1.1	i	12.0	2.0	191.1	i	8.5*
O=c1[nH]cnc(CN2CCCCC2)c1O	.	4.4	i	-9.3	.	.	.	.
CCOc1ccccc1-n1c(SCC(N)=O)nnc1-c1ccc(O)cc1	i	0.3	i	14.7	0.0	.	.	.
Cc1ccc(/C=C/C(=O)N2CCc3ccccc32)o1	i	-2.2	i	-1.3	9.0	188.0	i	0.0
O=C(c1ccc(S(=O)(=O)N2CCCCC2)cc1)N1CCN(CCN2C(=O)c3cccc4cccc(c34)C2=O)CC1	i	-0.4	+	4.5	7.0	314.9	i	0.0
CC(=O)C1=C(C)N=c2s/c(=C/c3ccc4c(c3)OCO4)c(=O)n2C1c1ccc(N(C)C)cc1 (centres undefined)	.	-2.2	+	1.9	.	.	i	22.4*
O=C1CC2(CCN(C(=O)c3c(F)cccc3Cl)CC2)Oc2ccccc21	i	-1.3	i	6.6	0.0	273.1	.	.
COc1cccc(CNC(=O)C2(C)CCCCN2C)c1 (centres undefined)	.	-1.5	i	2.6	.	.	.	.
O=C(CSc1nncs1)NCCCc1ccccc1	i	1.8	i	-4.4	4.0	434.1	.	.
CCOc1ccc(N(C)S(=O)(=O)c2cc(-c3cc(C)no3)ccc2CC)cc1	i	1.6	i	4.1	0.0	262.4	.	.
CCCCn1c(-c2ccoc2C)n[nH]c1=S	i	1.7	+	6.2	1.0	359.5	i	0.0

Screens from PubChem BioAssay.
